Source: ChEMBL document CHEMBL2157871, “Identification of a novel and orally available benzimidazole derivative as an NPY Y5 receptor antagonist with in vivo efficacy” (Bioorg Med Chem Lett, 2012)

Columns and labels:
[1] = test system: Mus musculus; experiment: Antiobesity activity in DIO mouse assessed as decrease in [cPP(1 to 7),NPY(19 to 23),Ala(31),Alb(32),Gln(34)]-induced food intake at 12.5 mg/kg, po administered 1 hr prior to [cPP(1 to 7),NPY(19 to 23),Ala(31),Alb(32),Gln(34)]-induction measured at 2 hrs relative to vehicle-treated control; assay type: functional; set-up: scale not given: the % may be the effect or the level left
[2] = target: T1, Cytochrome P450 1A2 (Homo sapiens, UniProt P05177); experiment: Inhibition of CYP1A2; assay type: ADME
T1 sequence (P05177 whole entry): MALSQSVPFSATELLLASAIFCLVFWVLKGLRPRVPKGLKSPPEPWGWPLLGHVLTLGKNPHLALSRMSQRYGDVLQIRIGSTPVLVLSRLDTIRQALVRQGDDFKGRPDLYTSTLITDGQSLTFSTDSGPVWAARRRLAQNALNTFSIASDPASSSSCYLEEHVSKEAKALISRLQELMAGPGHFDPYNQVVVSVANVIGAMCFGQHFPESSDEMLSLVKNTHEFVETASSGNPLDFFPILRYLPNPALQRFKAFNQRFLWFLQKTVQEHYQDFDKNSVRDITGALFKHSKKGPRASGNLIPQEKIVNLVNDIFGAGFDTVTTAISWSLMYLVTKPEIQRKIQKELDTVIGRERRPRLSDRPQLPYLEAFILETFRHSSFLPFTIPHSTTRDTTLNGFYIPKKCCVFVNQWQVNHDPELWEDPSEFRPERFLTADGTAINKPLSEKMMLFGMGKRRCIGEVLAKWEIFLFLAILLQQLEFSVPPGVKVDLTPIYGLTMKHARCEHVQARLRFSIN

[3] = Metabolic stability in human liver microsomes assessed as compound remaining after 30 mins; assay type: ADME, Microsome; conditions: read-out: Stability
Summary of the method: (§1)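 Human or rat liver microsomes incubated with compound for 30 min. Result given as percent of parent compound remaining.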

[4] = Metabolic stability in rat liver microsomes assessed as compound remaining after 30 mins; assay type: ADME, Microsome; conditions: read-out: Stability; summary of the method: as §1
[5] = target: Cytochrome P450 3A4 (Homo sapiens, UniProt P08684); experiment: Inhibition of CYP3A4; assay type: ADME
Chain of Cytochrome P450 3A4 (P08684 whole entry): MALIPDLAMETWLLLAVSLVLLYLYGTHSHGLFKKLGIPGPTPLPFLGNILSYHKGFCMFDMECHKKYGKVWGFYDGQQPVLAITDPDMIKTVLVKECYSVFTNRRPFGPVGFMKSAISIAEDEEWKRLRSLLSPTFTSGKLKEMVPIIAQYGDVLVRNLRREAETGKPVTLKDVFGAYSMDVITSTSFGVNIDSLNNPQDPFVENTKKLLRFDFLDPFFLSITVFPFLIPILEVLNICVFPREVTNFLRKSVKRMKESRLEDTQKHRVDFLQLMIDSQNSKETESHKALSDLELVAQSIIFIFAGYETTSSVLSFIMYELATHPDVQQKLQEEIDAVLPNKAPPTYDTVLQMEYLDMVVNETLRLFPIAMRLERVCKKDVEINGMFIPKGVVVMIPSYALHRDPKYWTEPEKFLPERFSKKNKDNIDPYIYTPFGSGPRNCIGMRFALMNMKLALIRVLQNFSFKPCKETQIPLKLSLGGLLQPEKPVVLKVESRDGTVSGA

[6] = target: T2, Neuropeptide Y receptor type 5 (Mus musculus, UniProt O70342); experiment: Displacement of [125I]PYY from mouse NPY Y5 receptor
T2 sequence (O70342 whole entry): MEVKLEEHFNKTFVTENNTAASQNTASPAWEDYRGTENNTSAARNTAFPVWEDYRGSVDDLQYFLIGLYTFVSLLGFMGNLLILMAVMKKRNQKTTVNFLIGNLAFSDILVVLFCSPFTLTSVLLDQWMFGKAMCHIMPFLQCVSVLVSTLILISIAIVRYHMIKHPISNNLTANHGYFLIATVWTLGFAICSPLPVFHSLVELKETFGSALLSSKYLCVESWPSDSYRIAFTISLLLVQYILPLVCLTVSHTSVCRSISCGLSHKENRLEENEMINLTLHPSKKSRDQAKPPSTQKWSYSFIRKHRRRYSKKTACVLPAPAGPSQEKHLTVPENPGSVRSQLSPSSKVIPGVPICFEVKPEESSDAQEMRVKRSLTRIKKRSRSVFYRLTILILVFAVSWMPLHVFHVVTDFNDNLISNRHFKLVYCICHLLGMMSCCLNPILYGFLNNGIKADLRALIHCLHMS
Summary of the method: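 Competition binding at mouse NPY Y5 receptors with 125I-PYY as ligand. IC50 is the concentration giving 50% inhibition of total specific binding, taken as the mean of two or more independent assays.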

[7] = target: Cytochrome P450 2C19 (Homo sapiens, UniProt P33261); experiment: Inhibition of CYP2C19; assay type: ADME
Chain of Cytochrome P450 2C19 (P33261 whole entry): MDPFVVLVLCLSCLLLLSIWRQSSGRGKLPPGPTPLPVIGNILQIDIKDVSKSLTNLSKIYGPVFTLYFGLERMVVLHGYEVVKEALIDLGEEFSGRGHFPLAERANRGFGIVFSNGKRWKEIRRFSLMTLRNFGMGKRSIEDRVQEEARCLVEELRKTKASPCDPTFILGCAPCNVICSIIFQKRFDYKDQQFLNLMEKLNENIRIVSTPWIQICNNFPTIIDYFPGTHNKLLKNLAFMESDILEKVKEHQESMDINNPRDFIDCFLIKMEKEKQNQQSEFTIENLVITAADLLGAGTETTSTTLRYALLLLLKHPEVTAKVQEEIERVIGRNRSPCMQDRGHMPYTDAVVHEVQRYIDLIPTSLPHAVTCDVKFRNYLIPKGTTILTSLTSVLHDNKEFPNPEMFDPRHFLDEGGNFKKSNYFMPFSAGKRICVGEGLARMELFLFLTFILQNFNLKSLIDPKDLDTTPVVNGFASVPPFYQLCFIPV

[8] = target: Cytochrome P450 2C9 (Homo sapiens, UniProt P11712); experiment: Inhibition of CYP2C9; assay type: ADME
Chain of Cytochrome P450 2C9 (P11712 whole entry): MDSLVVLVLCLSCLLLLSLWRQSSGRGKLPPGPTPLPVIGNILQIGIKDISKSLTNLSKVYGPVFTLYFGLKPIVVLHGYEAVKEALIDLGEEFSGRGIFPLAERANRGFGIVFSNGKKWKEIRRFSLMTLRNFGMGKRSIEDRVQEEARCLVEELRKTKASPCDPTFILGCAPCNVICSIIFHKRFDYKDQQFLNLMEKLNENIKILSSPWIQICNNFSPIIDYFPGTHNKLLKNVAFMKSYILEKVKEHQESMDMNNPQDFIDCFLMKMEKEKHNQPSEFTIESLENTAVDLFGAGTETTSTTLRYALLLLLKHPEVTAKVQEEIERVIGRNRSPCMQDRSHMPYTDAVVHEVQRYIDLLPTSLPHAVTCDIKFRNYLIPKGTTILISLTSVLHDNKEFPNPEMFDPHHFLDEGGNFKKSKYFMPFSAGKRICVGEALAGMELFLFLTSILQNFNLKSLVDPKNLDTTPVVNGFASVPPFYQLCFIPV

[9] = target: Cytochrome P450 2D6 (Homo sapiens, UniProt P10635); experiment: Inhibition of CYP2D6; assay type: ADME
Chain of Cytochrome P450 2D6 (P10635 whole entry): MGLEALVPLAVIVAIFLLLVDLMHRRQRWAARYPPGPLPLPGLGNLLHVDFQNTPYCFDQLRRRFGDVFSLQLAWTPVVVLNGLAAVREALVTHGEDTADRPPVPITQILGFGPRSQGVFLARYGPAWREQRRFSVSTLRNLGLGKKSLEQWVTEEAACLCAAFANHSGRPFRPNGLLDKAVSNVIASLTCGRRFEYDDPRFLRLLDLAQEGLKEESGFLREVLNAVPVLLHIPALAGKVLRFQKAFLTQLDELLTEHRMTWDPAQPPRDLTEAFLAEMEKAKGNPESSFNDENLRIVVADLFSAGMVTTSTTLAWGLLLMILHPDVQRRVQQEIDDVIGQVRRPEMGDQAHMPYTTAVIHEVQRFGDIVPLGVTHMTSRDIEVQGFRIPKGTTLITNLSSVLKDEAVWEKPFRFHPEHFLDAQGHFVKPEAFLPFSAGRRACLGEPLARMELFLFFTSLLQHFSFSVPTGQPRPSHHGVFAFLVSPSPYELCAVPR

[10] = test system: Mus musculus; experiment: Antiobesity activity in DIO mouse assessed as decrease in [cPP(1 to 7),NPY(19 to 23),Ala(31),Alb(32),Gln(34)]-induced food intake at 12.5 mg/kg, po administered 1 hr prior to [cPP(1 to 7),NPY(19 to 23),Ala(31),Alb(32),Gln(34)]-induction measured at 4 hrs relative to vehicle-treated control; assay type: functional; set-up: scale not given: the % may be the effect or the level left
Summary of the method: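 Diet-induced obese mice dosed orally at 12.5 mg/kg 1 h before icv injection of a Y5-selective agonist (0.1 nmol). Cumulative food intake recorded over the following 4 h.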

[11] = Kinetic solubility of the compound in 1%DMSO at pH 6.8; assay type: physicochemical; conditions: read-out: Kinetic_solubility
Summary of the method: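 Kinetic solubility measured at pH 6.8 from a 1% DMSO solution.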

Row | INH [2] | remaining at 0.5 h [3] | remaining at 0.5 h [4] | INH [5] | IC50 [6] | INH [7] | INH [8] | INH [9] | solubility kinetic [11] | Structure (SMILES) | Activity [1] | Activity [10]
1 | > 20 µM | 89% | 76.1% | > 20 µM | 0.43 nM | > 20 µM | > 20 µM | > 20 µM | > 50 µM | CCS(=O)(=O)c1ccc2nc(N3CCOC(c4ccccc4)C3)[nH]c2c1 (configuration not stated) | 56% | 42.7%
2 | > 20 µM | 77.9% | 45.9% | > 20 µM | 0.6 nM | 19 µM | > 20 µM | > 20 µM | > 50 µM | CCCS(=O)(=O)c1ccc2nc(N3CCOC(c4ccccc4)C3)[nH]c2c1 (configuration not stated) |  | 
3 | 15 µM | 87% | 49.5% | 16 µM | 1.33 nM | 19 µM | > 20 µM | > 20 µM | > 50 µM | CC(C)S(=O)(=O)c1ccc2nc(N3CCOC(c4ccccc4)C3)[nH]c2c1 (configuration not stated) |  | 
4 | > 20 µM | 55.1% | 2.4% | 9.3 µM | 0.28 nM | > 20 µM | 17 µM | > 20 µM | 43.2 µM | CC(C)CS(=O)(=O)c1ccc2[nH]c(N3CCOC(c4ccccc4)C3)nc2c1 (configuration not stated) |  | 
5 | > 20 µM | 78.5% | 56.4% | 14 µM | 4.27 nM | > 20 µM | > 20 µM | > 20 µM | 10.7 µM | CC(C)(C)S(=O)(=O)c1ccc2[nH]c(N3CCOC(c4ccccc4)C3)nc2c1 (configuration not stated) |  | 
6 | > 20 µM | 92.4% | 87.1% | > 20 µM | 1.05 nM | > 20 µM | > 20 µM | > 20 µM | > 50 µM | CCS(=O)(=O)c1ccc2[nH]c(N3CCOC(c4ccc(F)cc4)C3)nc2c1 (configuration not stated) |  | 
7 | 17 µM | 81.7% | 67.9% | 2.3 µM | 0.73 nM | 1.7 µM | 4.5 µM | 5.5 µM | 3.7 µM | O=S(=O)(c1ccc2nc(N3CCOC(c4ccccc4)C3)[nH]c2c1)C(F)(F)F (configuration not stated) |  | 
8 | > 20 µM | 74.9% | 19.2% | 14 µM | 1.01 nM | > 20 µM | 17 µM | > 20 µM | 15.4 µM | CCCS(=O)(=O)c1ccc2[nH]c(N3CCC(c4ccccc4)C3)nc2c1 (configuration not stated) |  | 
9 | 18 µM | 60.2% | 37.8% | 8.2 µM | 1.43 nM | 17 µM | 11 µM | 18 µM | 11.6 µM | CC(C)(C(F)(F)F)S(=O)(=O)c1ccc2nc(N3CCOC(c4ccccc4)C3)[nH]c2c1 (configuration not stated) |  | 
10 | > 20 µM | 85% | 63.5% | 15 µM | 0.21 nM | > 20 µM | > 20 µM | > 20 µM | > 50 µM | O=S(=O)(CC(F)(F)F)c1ccc2[nH]c(N3CCOC(c4ccccc4)C3)nc2c1 (configuration not stated) |  | 

The next lines start with the molecule.

Row | Structure (SMILES) | INH [2] | remaining at 0.5 h [3] | remaining at 0.5 h [4] | INH [5] | IC50 [6] | INH [7] | INH [8] | INH [9] | solubility kinetic [11] | Activity [1] | Activity [10]
11 | CCCS(=O)(=O)c1ccc2nc(N3CCN(C)C(c4ccccc4)C3)[nH]c2c1 (configuration not stated) | > 20 µM | 21.9% | 21.1% | > 20 µM | 4.99 nM | > 20 µM | > 20 µM | > 20 µM | > 50 µM |  | 
12 | CC(C)(C)S(=O)(=O)N[C@H]1CC[C@H](C(=O)Nc2ccc(C(F)(F)F)cn2)CC1 [VELNEPERIT] |  |  |  |  | 4.6 nM |  |  |  | 1.6 µg/mL |  | 
13 | CCS(=O)(=O)c1ccc2[nH]c(N3CCOC(c4ccc(C)cc4)C3)nc2c1 (configuration not stated) | > 20 µM | 87.8% | 34% | > 20 µM | 0.8 nM | 17 µM | > 20 µM | > 20 µM | 21.6 µM |  | 
14 | CCCS(=O)(=O)c1ccc2[nH]c(C3CN(c4ccccc4)CCO3)nc2c1 (configuration not stated) | > 20 µM | 66.1% | 7.5% | > 20 µM | 15.9 nM | > 20 µM | > 20 µM | > 20 µM | > 50 µM |  | 
15 | CCS(=O)(=O)c1ccc2[nH]c(N3CCO[C@H](c4ccccc4)C3)nc2c1 |  |  |  |  |  |  |  |  |  | 67.2% | 71%
16 | CCCS(=O)(=O)c1ccc2nc(N3CCCC(c4ccccc4)C3)[nH]c2c1 (configuration not stated) | > 20 µM | 45.2% | 2.2% | 6.9 µM | 0.29 nM | 12 µM | 9.4 µM | 13 µM | 19.1 µM |  | 
17 | CCS(=O)(=O)c1ccc2[nH]c(N3CCOC(c4ccc(Cl)cc4)C3)nc2c1 (configuration not stated) | 9.2 µM | 94.6% | 87.2% | 13 µM | 0.85 nM | 9.1 µM | > 20 µM | 18 µM | 38.1 µM |  | 
18 | CCS(=O)(=O)c1ccc2[nH]c(N3CCOC(c4ccc(OC)cc4)C3)nc2c1 (configuration not stated) | > 20 µM | 81% | 48% | > 20 µM | 3.03 nM | > 20 µM | > 20 µM | > 20 µM | > 50 µM |  | 
19 | CCCS(=O)(=O)c1ccc2[nH]c(C3CCOC(c4ccccc4)C3)nc2c1 (mixture of isomers) | > 20 µM | 65% | 74% | > 20 µM | 17.2 nM | 20 µM | > 20 µM | > 20 µM | > 50 µM |  | 
20 | CCCS(=O)(=O)c1ccc2nc(C3CCC(=O)N(c4ccccc4)C3)[nH]c2c1 (configuration not stated) | > 20 µM | 81.1% | 62% | > 20 µM | 193 nM | > 20 µM | > 20 µM | > 20 µM | > 50 µM |  | 
21 | CCCS(=O)(=O)c1ccc2[nH]c(N3CCNC(c4ccccc4)C3)nc2c1 (configuration not stated) | > 20 µM | 64.4% | 44% | > 20 µM | 6.82 nM | > 20 µM | > 20 µM | > 20 µM | > 50 µM |  | 
